# Results collected from several papers.
# Each line is one published result; the experiments were not run side by side.
# Target: Cyclin-dependent kinase 2 (CDK2, Homo sapiens, UniProt P24941)
# Technique: competition with immobilised ligand
SMILES,test,setting,remaining binding [%]
O=C(NCC1CCOCC1)c1n[nH]cc1NC(=O)c1c(F)cccc1F,binding,1 µM,49
COc1ccc2cc(OCC3(C(=O)O)CN(C(=O)c4ccc(F)cc4)C3)ccc2c1,cell-free assay,1 µM,91
Nc1ncc2c(n1)-c1c([nH]c3ccc(C#CC4CC4)cc13)CCCC2,binding,1 µM,85
O=C(c1ccc(Nc2ncc(Cl)c(-c3ccc(Cl)s3)n2)cc1)N1CCC(N2CCCC2)CC1,binding,1 µM,27
CC(C)(C)c1ccc(-c2nc(CBr)nn2-c2cccc(O)c2)cc1,cell-free assay,10 µM,90
CCN1CCN(Cc2ccc(C(=O)Nc3ccc(C)c(Oc4ccc5c(c4)CC(=O)N5)c3)cc2C(F)(F)F)CC1,binding,1 µM,82
C[C@@H]1CN(c2ccc3ncc(-c4ccc5[nH]nc(C6CC6)c5c4)n3n2)C[C@H](C)O1,binding,0.5 µM,84
Cn1nc(C(F)(F)F)cc1-c1cnc(N2CCc3cc(S(=O)(=O)Nc4c(F)cc(Cl)cc4F)cc(N4CCCC4=O)c32)nc1,cell-free assay,1 µM,100
COc1cnc(Nc2cccc(S(N)(=O)=O)c2)nc1N1CCN(c2ccccc2)CC1,binding,1 µM,98
C[C@H](c1ccc(F)cc1)N(Cc1cccc(C(=O)O)c1)C(=O)c1cnc2ccccc2c1,cell-free assay,1 µM,100
c1cncc(-c2cccc(Nc3nccc(NC4CCCCC4)n3)c2)c1,binding,10 µM,81
O=C(NCCCN1CCOCC1)c1ccc(Nc2nccc(-c3cc4ccccc4s3)n2)cc1,binding,1 µM,66
Cc1cc(C)c(-n2ccn3nc(-c4cccnc4)cc23)cc1NC(=O)c1cc(C#N)cc(S(F)(F)(F)(F)F)c1,cell-free assay,0.1 µM,99
Cc1cnc(Nc2ccc(C(=O)N3CCC(N4CCCC4)CC3)cc2)nc1-c1cc2ccccc2s1,binding,1 µM,35
C[C@H]1CCN(c2nccc(-c3cnn4ncccc34)n2)C1,binding,1 µM,95
COc1ncc2cc3ccccc3nc2c1C#N,cell-free assay,5 µM,100
